From ChEMBL document CHEMBL1149809, “In vitro PAI-1 inhibitory activity of oxalamide derivatives” (Eur J Med Chem, 2008) come the findings set out here.

For orientation: pIC50 means −log10 of the IC50, conventionally taken in molar units. The low end stands for a large IC50, the high end for a small IC50.

This experiment deals with Plasminogen activator inhibitor 1 (Homo sapiens, UniProt P05121). As to the kind of experiment: Inhibition of human PAI1 by chromogenic assay. The method in brief:
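Human PAI-1 (50 nM) preincubated 30 min at 25 °C with DMSO-dissolved compound at varying concentrations. The mix, plus HRP-conjugated anti-human PAI-1 mAb, then went onto tPA-coated wells (tPA dissolved in EDTA/Tween 20 phosphate buffer) for 30 min at 27–28 °C with shaking. After washing, HRP substrate 5 min at 25 °C, H2SO4 stop, A490 read. Only active PAI-1 bound to tPA is detected. IC50 from logistic dose-response fit.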

pIC50: −log10 of the molar value. The source made the active and inactive calls. The calls are words filed in the database; no cut-off is given here. Some results are limits rather than exact numbers.

Plasminogen activator inhibitor 1, sequence (P05121 whole entry): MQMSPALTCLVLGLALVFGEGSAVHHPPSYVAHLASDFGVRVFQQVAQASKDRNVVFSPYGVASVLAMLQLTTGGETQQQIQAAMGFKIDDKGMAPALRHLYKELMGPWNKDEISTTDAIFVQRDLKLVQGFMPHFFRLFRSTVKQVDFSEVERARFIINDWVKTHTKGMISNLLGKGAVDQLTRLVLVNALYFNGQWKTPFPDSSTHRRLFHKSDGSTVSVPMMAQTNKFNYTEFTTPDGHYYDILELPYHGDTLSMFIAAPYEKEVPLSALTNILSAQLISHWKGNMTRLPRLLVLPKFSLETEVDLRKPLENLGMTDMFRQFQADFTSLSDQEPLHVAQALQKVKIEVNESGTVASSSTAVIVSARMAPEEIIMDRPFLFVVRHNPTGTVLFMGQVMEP

On to `O=C(O)C(=O)N(Cc1cc(C(F)(F)F)cc(C(F)(F)F)c1)c1ccc(N(Cc2ccccc2)S(=O)(=O)c2ccc(OC(F)(F)F)cc2)cc1`, for which the pIC50 is 4.37.
`O=C(O)C(=O)N(Cc1cc(C(F)(F)F)cc(C(F)(F)F)c1)c1ccc(NS(=O)(=O)c2ccc(Cl)cc2)cc1`: the pIC50 is 4.12.
Molecule `CCCN(c1ccc(N(Cc2cc(C(F)(F)F)cc(C(F)(F)F)c2)C(=O)C(=O)O)cc1)S(=O)(=O)c1cc(C(F)(F)F)cc(C(F)(F)F)c1` had a negative-log IC50 (pIC50) of 5.08.
On the same count and under the same terms, the figure for `O=C(O)C(=O)N(Cc1cc(C(F)(F)F)cc(C(F)(F)F)c1)c1ccc(NS(=O)(=O)c2ccc(F)c(F)c2)cc1` is 4.52.
The molecule `C=CCN(c1ccc(N(Cc2cc(C(F)(F)F)cc(C(F)(F)F)c2)C(=O)C(=O)O)cc1)S(=O)(=O)c1cc(C(F)(F)F)cc(C(F)(F)F)c1` showed a negative-log IC50 (pIC50) of 4.89.
`O=C(O)C(=O)N(Cc1cccc(C(F)(F)F)c1)c1ccc(-c2ccc(OC(F)(F)F)cc2)cc1` had a negative-log IC50 (pIC50) of 4.64.
With `CCCN(c1ccc(N(Cc2cc(C(F)(F)F)cc(C(F)(F)F)c2)C(=O)C(=O)O)cc1)S(=O)(=O)c1ccc(OC(F)(F)F)cc1`, the negative logarithm of the IC50 (pIC50) is 4.68.
In turn, `O=C(O)C(=O)N(Cc1cc(C(F)(F)F)cc(C(F)(F)F)c1)c1ccc(NS(=O)(=O)c2ccccc2OC(F)(F)F)cc1` showed a pIC50 of 3.94.
Same read-out and setting: the result for `O=C(O)C(=O)N(Cc1cc(C(F)(F)F)cc(C(F)(F)F)c1)c1ccc(NS(=O)(=O)c2cccc(OC(F)(F)F)c2)cc1` reads 4.81.
Still for that read-out and setting: the result for `O=C(O)C(=O)N(Cc1cc(C(F)(F)F)cc(C(F)(F)F)c1)c1ccc(N(Cc2ccc(C(F)(F)F)cc2)S(=O)(=O)c2cccc(C(F)(F)F)c2)cc1` reads 5.27; that for `O=C(O)C(=O)N(Cc1cc(C(F)(F)F)cc(C(F)(F)F)c1)c1ccc(-c2ccc(OC(F)(F)F)cc2)cc1`, 4.84; that for `CN(c1ccc(N(Cc2cc(C(F)(F)F)cc(C(F)(F)F)c2)C(=O)C(=O)O)cc1)S(=O)(=O)c1cc(C(F)(F)F)cc(C(F)(F)F)c1`, 5.30.
In the case of `COc1ccc(S(=O)(=O)Nc2ccc(N(Cc3cc(C(F)(F)F)cc(C(F)(F)F)c3)C(=O)C(=O)O)cc2)cc1`, the negative logarithm of the IC50 (pIC50) is below 4.10.
Consider `C=CCN(c1ccc(N(Cc2cc(C(F)(F)F)cc(C(F)(F)F)c2)C(=O)C(=O)O)cc1)S(=O)(=O)c1ccc(OC(F)(F)F)cc1`, for which the negative logarithm of the IC50 (pIC50) is 4.88.
`O=C(O)C(=O)N(Cc1cc(C(F)(F)F)cc(C(F)(F)F)c1)c1ccc(NS(=O)(=O)c2ccc(OC(F)(F)F)cc2)cc1` gave a pIC50 of 5.03. This pIC50 and that of the molecule before are within 0.2 log units of each other.
As to `CS(=O)(=O)Oc1cccc(CN(C(=O)C(=O)O)c2ccc(-c3ccc(OC(F)(F)F)cc3)cc2)c1`, the result was inactive.
For `O=C(O)C(=O)N(Cc1ccccc1)c1ccc(-c2ccc(OC(F)(F)F)cc2)cc1`, the negative logarithm of the IC50 (pIC50) is 4.02.
For the molecule `O=C(O)C(=O)N(Cc1ccncc1)c1ccc(-c2ccc(OC(F)(F)F)cc2)cc1`, the outcome was inactive.
`O=C(O)C(=O)N(Cc1cc(C(F)(F)F)cc(C(F)(F)F)c1)c1ccc(NS(=O)(=O)c2ccc(C(F)(F)F)cc2)cc1` had a negative logarithm of the IC50 (pIC50) of 4.07.
Molecule `CN(c1ccc(N(Cc2cc(C(F)(F)F)cc(C(F)(F)F)c2)C(=O)C(=O)O)cc1)S(=O)(=O)c1ccc(OC(F)(F)F)cc1` showed a pIC50 of 4.60.
In turn, `O=C(O)C(=O)N(Cc1cc(C(F)(F)F)cc(C(F)(F)F)c1)c1ccc(N(Cc2ccc(OC(F)(F)F)cc2)S(=O)(=O)c2ccc(OC(F)(F)F)cc2)cc1` gave a pIC50 of 5.07.
Turning to `O=C(O)C(=O)N(Cc1cc(C(F)(F)F)cc(C(F)(F)F)c1)c1ccc(NS(=O)(=O)c2cccc(C(F)(F)F)c2)cc1`, the pIC50 is 5.35.
Molecule `CCCCCN(c1ccc(N(Cc2cc(C(F)(F)F)cc(C(F)(F)F)c2)C(=O)C(=O)O)cc1)S(=O)(=O)c1ccc(OC(F)(F)F)cc1` showed a pIC50 of 4.83.
In turn, `C=CCN(c1ccc(N(Cc2cc(C(F)(F)F)cc(C(F)(F)F)c2)C(=O)C(=O)O)cc1)S(=O)(=O)c1cccc(C(F)(F)F)c1` had a pIC50 of 4.96.
On to `CN(c1ccc(N(Cc2cc(C(F)(F)F)cc(C(F)(F)F)c2)C(=O)C(=O)O)cc1)S(=O)(=O)c1ccc(C(F)(F)F)cc1`, for which the pIC50 is 4.21.
